Hits are enriched below; roughly 2.2% of the tested compounds scored in any of these assays.
M5 antag = blocks acetylcholine activation of human M5 receptor; 360,000 compounds, 0.59% hits; inhibition, % at 3 µM; CHO-hM5 cells, Fluo-8 calcium fluorescence, ACh EC80; P08912;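 active = inhibition above a per-plate cutoff, the mean of that plate's test compounds plus 3 SD, cut at about 27% in these data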;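 note: 0% = acetylcholine EC80 with DMSO and 100% = DMSO without agonist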
M1 PAM = potentiates human M1 receptor response to acetylcholine; CHO-K1 hM1, Fluo-8 calcium fluorescence, ACh EC20; 0% = ACh EC20, 100% = maximal ACh; activation, % at 3 µM; 360,000 compounds, 0.088% hits; in the data active = activation above about 19%, passing the limit was not always enough
Target sequence (P11229 whole entry, looked up): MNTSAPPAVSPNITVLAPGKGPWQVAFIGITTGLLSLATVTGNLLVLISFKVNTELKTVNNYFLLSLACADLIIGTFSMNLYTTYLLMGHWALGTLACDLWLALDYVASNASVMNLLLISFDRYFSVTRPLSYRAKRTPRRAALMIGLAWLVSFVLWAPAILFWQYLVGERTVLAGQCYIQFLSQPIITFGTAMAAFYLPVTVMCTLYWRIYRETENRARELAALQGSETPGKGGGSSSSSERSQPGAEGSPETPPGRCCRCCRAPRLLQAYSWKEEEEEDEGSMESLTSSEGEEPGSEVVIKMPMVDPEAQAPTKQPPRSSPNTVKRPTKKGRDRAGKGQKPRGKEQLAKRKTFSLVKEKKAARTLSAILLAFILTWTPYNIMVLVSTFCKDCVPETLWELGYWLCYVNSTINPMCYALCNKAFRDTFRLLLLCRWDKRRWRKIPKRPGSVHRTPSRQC
CHRM5 PAM = CHRM5 positive allosteric modulation; AID 624038; P08912; 360,000 compounds, 0.3% hits; activation, % at 3 µM; CHO-K1 hM5, Fluo-8 calcium, ACh EC20 PAM; 0% = ACh EC20, 100% = ACh EC100;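 active = activation above the run cutoff, the mean activation of all test compounds plus 3 SD, cut at about 18% in these data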
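Assay system: CHO-K1 hM5 cells / Incubation: Fluo-8 loading 80 min at 37 °C plus 30 min room temperature / Technique: Fluo-8 calcium dye fluorescence, kinetic read / Repeats: single replicate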
M1 ag = activates human CHRM1 receptor. P11229. AID 588814. activation, % at 3 µM. 360,000 compounds, 0.33% hits. CHO-K1 hM1, Fluo-8 calcium fluorescence, agonist mode; 0% DMSO, 100% acetylcholine EC100;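 active = activation above the run's mean compound activation plus 3 SD, cut at about 16% in these data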;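 note: peak over basal fluorescence ratio within a 140 s kinetic read after compound addition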
M1 antag = blocks human M1 muscarinic receptor. P11229. CHO-K1 hM1, Fluo-8 calcium fluorescence, ACh EC80 antagonist. inhibition, % at 3 µM. 360,000 compounds, 1.3% hits;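 active = percent inhibition above its own plate's cutoff, namely the mean of that plate's compound wells plus 3 SD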;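 note: peak over basal fluorescence ratio during 140 s after agonist addition; 0% = ACh EC80 plus DMSO and 100% = DMSO alone without agonist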
M5 ag = agonists of human muscarinic M5 receptor (CHRM5); P08912; CHO-K1 hM5 cells, Fluo-8 calcium fluorescence; 0% DMSO wells, 100% maximal acetylcholine response; activation, % at 3 µM; 360,000 compounds, 0.19% hits; AID 624037;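 active = activation above the run's mean over test compounds plus 3 SD, cut at about 23% in these data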;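 note: signal is peak over basal fluorescence ratio across the kinetic read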
Active calls of the source: *; . = no result shown.

SMILES | M5 antag | M1 PAM | CHRM5 PAM | M1 ag | M1 antag | M5 ag
COc1cc2c(cc1NC(=O)C(C)N1CCN(S(=O)(=O)c3ccc(C)c(C)c3)CC1)oc1ccccc12 (configuration not stated) | 3 | 13 | -2 | 2 | -9 | 5
CC(=O)c1c(C)[nH]c(C(=O)COc2cc(C)ccc2C(C)C)c1C | 41* | -10 | -19 | 1 | 36* | 4
O=C(N/N=C/c1ccccc1O)c1cccc2ccccc12 | 1 | 2 | -1 | 0 | -5 | 2
CCn1c(=O)n(CC)c2cc(NC(=O)c3ccccc3Cl)ccc21 | -21 | 6 | 20* | -2 | -9 | 9
C[N+](C)(C)C/C=C1/COCO1 | 92* | -17 | -16 | 91* | 96* | 100*
CCOc1ccc(NC(=S)NCC(c2cccnc2)N2CCOCC2)cc1 (configuration not stated) | -6 | 13 | -2 | -5 | -9 | -1
O=S1(=O)c2ccc(Br)cc2N2CCC[C@@H]2CN1Cc1ccc(Cl)cc1 | -11 | -23 | -8 | -6 | 24* | -1
Cc1nnc(NC(=O)CSc2ncnc3c2cnn3-c2ccccc2C)s1 | -6 | 21 | 1 | 4 | -40 | -2
Cc1cc(NC(=S)NC(=O)/C=C/c2ccc(S(=O)(=O)N3CCOCC3)cc2)ccc1Br | 6 | -2 | -3 | -5 | 2 | 2
C[C@@H]1CN([C@@H](C)CO)C(=O)c2cc(NS(=O)(=O)c3ccc(Cl)cc3)ccc2O[C@H]1CN(C)Cc1ccncc1 | 9 | 4 | 1 | -7 | 4 | 1
Cc1cccc(C)c1N(CC(=O)NCc1ccco1)C(=O)CNS(=O)(=O)c1ccc(F)cc1 | 4 | 5 | -2 | -2 | -11 | -1
COc1ccc(C(C(=O)Nc2ccc(F)cc2)N2CCN(c3cccc(C(F)(F)F)n3)CC2)cc1 (configuration not stated) | 12 | . | -17 | . | . | -1
CCOc1ccc(/C=C2\CCCc3c2nc2ccccc2c3C(=O)O)cc1OC | 17 | -6 | -24 | 53* | 7 | 249*
CCOC(=O)N1CCC(N2CCCC(CO)(Cc3cccc(Cl)c3)C2)CC1 (configuration not stated) | 12 | -15 | -16 | 0 | 39* | -15
N#C/C(=C\c1coc2ccc(O)cc2c1=O)C(=O)Nc1nc2ccccc2s1 | 48* | -13 | -28 | 62* | 21 | 105*
CC(C)C[C@@]12C(=O)N(c3cccc(Br)c3)C(=O)N1[C@H](c1ccc(F)cc1)[C@@H]1C(=O)N(C3CCCCC3)C(=O)[C@@H]12 | 2 | 2 | 2 | -3 | 13 | 1
CCCCN(CCCC)c1cn[nH]c(=O)c1Cl | 11 | -21 | -26 | -7 | 27* | -13
CCOc1ccc(-n2c(-c3ccc(Br)cc3)c[n+]3c2CCCCC3)cc1 | 7 | -27 | -4 | -12 | 30* | -8
COc1ccc(N(C(=O)c2snc(C(N)=O)c2N)C(C(=O)NCc2ccccc2)c2ccc(O)cc2)cc1 (configuration not stated) | 14 | 6 | -2 | -4 | 0 | -3
Cc1cc(C)n(CCOc2ccc(Br)cc2)n1 | 3 | -16 | -3 | -11 | 18 | -2
O=C(Nc1ccncc1)c1ccc(-c2ccccc2)cc1 | 33* | -1 | -29 | 0 | 18 | 5
C=C1C(=O)C=C2CN(C(=O)c3ccccc3)[C@@](Cc3ccc(F)cc3)(C(=O)OC)[C@@H]12 | 93* | -34 | -41 | 72* | 103* | 81*
COc1ccc(C(=O)c2coc3ccc(OC(C)=O)cc23)cc1 | 29* | 11 | -10 | 7 | -3 | -4
COc1cc(NC(=O)COC(=O)C2CC(O)CN2S(=O)(=O)c2ccc(Cl)cc2)c(C)cc1[N+](=O)[O-] (configuration not stated) | -1 | 9 | 10 | -5 | -6 | 3
CCN(c1ccccc1)S(=O)(=O)c1csc(C(N)=O)c1 | -3 | 7 | 7 | 1 | -8 | -3
N#C/C(=C\c1ccc(O)cc1)C(=O)NCc1cccc(Cl)c1 | 9 | 10 | -11 | 24* | -12 | 21
CCCCC(CC)C(=O)Nc1ncc([N+](=O)[O-])s1 (configuration not stated) | 19 | -23 | -31 | -3 | 49* | -1
